According to ChEMBL document CHEMBL4689842, “EUbOPEN Chemogenomics Library wave 1” (2021):

Tested on: Fibroblast
Test: Multiplex assay against human fibroblast
Type: toxicity, cell-based
Method in brief: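 Hoechst33342, BioTracker Green Microtubule Cytoskeleton Dye, MitoTracker Red and Annexin V Alexa Fluor 680 were added to live cells at seeding, and imaging on a CQ1 microscope at 37°C and 5% CO2 followed compound addition. Gating by CellPathfinder machine learning separated cells into Hoechst high-intensity objects or normal cells, then normal cells into healthy, pyknosed or fragmented nuclei, then pyknosed cells into mitotic or apoptotic. Per cents of healthy-nucleus cells are reported for the tubulin, mitochondrial-mass and membrane-permeability phenotypes.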

[1] = 12 h, 1 µM, compound concentration 1 uM, replicate 1
[2] = 12 h, 1 µM, compound concentration 1 uM, replicate 2
[3] = 12 h, 10 µM, compound concentration 10 uM, replicate 1
[4] = 12 h, 10 µM, compound concentration 10 uM, replicate 2
[5] = 24 h, 1 µM, compound concentration 1 uM, replicate 1
[6] = 24 h, 1 µM, compound concentration 1 uM, replicate 2
[7] = 24 h, 10 µM, compound concentration 10 uM, replicate 1
[8] = 24 h, 10 µM, compound concentration 10 uM, replicate 2

Structure (SMILES): COc1ccc(-c2ccc3c(N4CCOCC4)nc(N4C[C@@H](C)O[C@@H](C)C4)nc3n2)cc1CO [Ku-0063794]
- Population Apoptotic (%) [1]: 72%
- Population Fragmented Nuclei (%) [1]: 30%
- Population Healthy Nuclei (%) [1]: 52%
- Population Hoechst High Intensity Objects (%) [1]: 16%
- Population Membrane Permeable-Phenotype (%) [1]: 5%
- Population Mitochondria Different-Phenotype (%) [1]: 1%
- Population Mitotic Cells (%) [1]: 27%
- Population Normal (%) [1]: 83%
- Population Pyknosed Nuclei (%) [1]: 16%
- Population Tubulin-Different-Phenotype (%) [1]: 3%
- Total Cell Count [1]: 281
- Population Apoptotic (%) [2]: 33%
- Population Fragmented Nuclei (%) [2]: 61%
- Population Healthy Nuclei (%) [2]: 30%
- Population Hoechst High Intensity Objects (%) [2]: 35%
- Population Membrane Permeable-Phenotype (%) [2]: 17%
- Population Mitochondria Different-Phenotype (%) [2]: 13%
- Population Mitotic Cells (%) [2]: 66%
- Population Normal (%) [2]: 64%
- Population Pyknosed Nuclei (%) [2]: 8%
- Population Tubulin-Different-Phenotype (%) [2]: 17%
- Total Cell Count [2]: 116
- Population Apoptotic (%) [3]: 77%
- Population Fragmented Nuclei (%) [3]: 72%
- Population Healthy Nuclei (%) [3]: 20%
- Population Hoechst High Intensity Objects (%) [3]: 63%
- Population Membrane Permeable-Phenotype (%) [3]: 14%
- Population Mitochondria Different-Phenotype (%) [3]: 3%
- Population Mitotic Cells (%) [3]: 22%
- Population Normal (%) [3]: 36%
- Population Pyknosed Nuclei (%) [3]: 6%
- Population Tubulin-Different-Phenotype (%) [3]: 7%
- Total Cell Count [3]: 736
- Population Apoptotic (%) [4]: 0%
- Population Fragmented Nuclei (%) [4]: 82%
- Population Healthy Nuclei (%) [4]: 17%
- Population Hoechst High Intensity Objects (%) [4]: 66%
- Population Membrane Permeable-Phenotype (%) [4]: 42%
- Population Mitochondria Different-Phenotype (%) [4]: 42%
- Population Mitotic Cells (%) [4]: 0%
- Population Normal (%) [4]: 33%
- Population Pyknosed Nuclei (%) [4]: 0%
- Population Tubulin-Different-Phenotype (%) [4]: 28%
- Total Cell Count [4]: 244
- Population Apoptotic (%) [5]: 67%
- Population Fragmented Nuclei (%) [5]: 33%
- Population Healthy Nuclei (%) [5]: 54%
- Population Hoechst High Intensity Objects (%) [5]: 18%
- Population Membrane Permeable-Phenotype (%) [5]: 7%
- Population Mitochondria Different-Phenotype (%) [5]: 2%
- Population Mitotic Cells (%) [5]: 32%
- Population Normal (%) [5]: 81%
- Population Pyknosed Nuclei (%) [5]: 11%
- Population Tubulin-Different-Phenotype (%) [5]: 3%
- Total Cell Count [5]: 290
- Population Apoptotic (%) [6]: 80%
- Population Fragmented Nuclei (%) [6]: 65%
- Population Healthy Nuclei (%) [6]: 28%
- Population Hoechst High Intensity Objects (%) [6]: 25%
- Population Membrane Permeable-Phenotype (%) [6]: 9%
- Population Mitochondria Different-Phenotype (%) [6]: 13%
- Population Mitotic Cells (%) [6]: 20%
- Population Normal (%) [6]: 74%
- Population Pyknosed Nuclei (%) [6]: 6%
- Population Tubulin-Different-Phenotype (%) [6]: 13%
- Total Cell Count [6]: 105
- Population Apoptotic (%) [7]: 59%
- Population Fragmented Nuclei (%) [7]: 72%
- Population Healthy Nuclei (%) [7]: 21%
- Population Hoechst High Intensity Objects (%) [7]: 58%
- Population Membrane Permeable-Phenotype (%) [7]: 10%
- Population Mitochondria Different-Phenotype (%) [7]: 0%
- Population Mitotic Cells (%) [7]: 40%
- Population Normal (%) [7]: 41%
- Population Pyknosed Nuclei (%) [7]: 6%
- Population Tubulin-Different-Phenotype (%) [7]: 7%
- Total Cell Count [7]: 790
- Population Apoptotic (%) [8]: 100%
- Population Fragmented Nuclei (%) [8]: 78%
- Population Healthy Nuclei (%) [8]: 20%
- Population Hoechst High Intensity Objects (%) [8]: 70%
- Population Membrane Permeable-Phenotype (%) [8]: 28%
- Population Mitochondria Different-Phenotype (%) [8]: 21%
- Population Mitotic Cells (%) [8]: 0%
- Population Normal (%) [8]: 29%
- Population Pyknosed Nuclei (%) [8]: 1%
- Population Tubulin-Different-Phenotype (%) [8]: 21%
- Total Cell Count [8]: 241
